Source: publication PMC7451030 (European journal of medicinal chemistry, 2020)

Experiments:
human GLUT1 = target: T1, human GLUT1 (Homo sapiens, UniProt P11166); assay: GLUT1 transport assay; type: cell-based; settings: 100 μM compound
T1 sequence (P11166 1-492): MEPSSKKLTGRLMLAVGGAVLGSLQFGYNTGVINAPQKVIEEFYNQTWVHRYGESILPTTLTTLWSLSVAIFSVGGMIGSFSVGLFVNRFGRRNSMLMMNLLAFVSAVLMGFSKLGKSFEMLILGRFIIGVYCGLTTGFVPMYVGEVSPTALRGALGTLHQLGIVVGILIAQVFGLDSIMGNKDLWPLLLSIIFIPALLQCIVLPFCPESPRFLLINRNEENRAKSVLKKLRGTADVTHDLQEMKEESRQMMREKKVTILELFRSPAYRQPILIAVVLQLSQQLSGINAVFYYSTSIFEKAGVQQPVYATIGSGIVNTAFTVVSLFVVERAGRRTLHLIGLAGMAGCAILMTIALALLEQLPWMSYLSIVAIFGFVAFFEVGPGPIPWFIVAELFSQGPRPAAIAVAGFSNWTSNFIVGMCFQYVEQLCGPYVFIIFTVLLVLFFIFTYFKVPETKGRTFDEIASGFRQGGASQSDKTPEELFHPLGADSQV
Outline: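 hxt0 yeast VW4000fgy1 expressing human GLUT1 was grown at 30 °C in SC-uracil with 2% maltose for 2–3 days, then 2% glucose for 1–2 days. Cells were resuspended in PBS pH 7.4 at OD600 ~10 and given 100 µM compound (1% DMSO final). Uptake of 5 mM 14C-glucose ran 10 min, then ice-cold KPi/LiCl quench pH 5.5, filtration and scintillation counting. Activity was taken relative to 1% DMSO and 200 µM phloretin.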

human GLUT4 = target: T2, human GLUT4 (Homo sapiens, UniProt P14672); assay: GLUT4 transport assay; type: cell-based; settings: 100 μM compound
T2 sequence (P14672 1-509): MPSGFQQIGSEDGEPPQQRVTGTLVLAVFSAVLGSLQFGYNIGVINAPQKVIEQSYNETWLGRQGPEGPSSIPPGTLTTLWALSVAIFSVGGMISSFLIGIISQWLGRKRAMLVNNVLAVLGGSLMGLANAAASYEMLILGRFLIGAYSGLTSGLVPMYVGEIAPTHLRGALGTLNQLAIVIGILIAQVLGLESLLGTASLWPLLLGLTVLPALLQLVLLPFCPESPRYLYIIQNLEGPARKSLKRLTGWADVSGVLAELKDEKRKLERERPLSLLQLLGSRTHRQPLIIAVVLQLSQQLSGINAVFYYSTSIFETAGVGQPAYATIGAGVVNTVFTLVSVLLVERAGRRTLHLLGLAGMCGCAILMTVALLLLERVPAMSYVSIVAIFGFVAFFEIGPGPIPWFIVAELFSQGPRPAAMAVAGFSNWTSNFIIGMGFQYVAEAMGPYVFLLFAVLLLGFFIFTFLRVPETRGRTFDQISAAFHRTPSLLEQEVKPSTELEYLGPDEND
Outline: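 GLUT4 was expressed in hxt0 yeast VW4000fgy1erg4 grown at 30 °C in SC-uracil with 1% maltose, then 0.2% glucose. Washed cells were assayed in PBS pH 7.4 at OD600 ~10 with 100 µM compound (1% DMSO final) and 5 mM 14C-glucose for 10 min. The reaction was stopped with cold KPi/LiCl pH 5.5, then filtered and counted by scintillation. Values are relative to 1% DMSO and 200 µM phloretin controls.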

human GLUT5 = assay: GLUT5 transport assay; type: cell-based; settings: 100 μM compound; 10 mM C14-fructose
Outline: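 VW4000 hxt0 yeast carrying human GLUT5 was grown for 1 day in YEP with 2% maltose and 100 µg/ml G418, then 1–2 days in 2% fructose with G418, at 30 °C. Cells in PBS pH 7.4 at OD600 ~10 received 100 µM compound (1% DMSO final) and 10 mM 14C-fructose for 10 min. Cold quench pH 5.5 and filtration followed, with scintillation read-out. Controls: 1% DMSO and 100 µM MSNBA.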

CEM cells = assay: Cell cycle analysis by flow cytometry; type: cell-based, human; settings: CEM, 10, 25 or 50 μM, 72 h
CEM xenograft tumor = settings: for xenograft volume of untreated group relative to treated group: SCID mice, CEM xenograft, doxorubicin 20 mg/kg i.p., F18 50 mg/kg i.p., 18 days
[1] = test system: p-mTOR, CDK2, GRP78 and Caspase 3 in F18-treated cells; assay: Western blotting of cell signaling proteins; type: cell-based, human; settings: 10 μM, 6 h
Outline: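 Treated cells were washed in cold PBS and lysed in Laemmli buffer (62.5 mM Tris-HCl pH 6.8, 10% glycerol, 2% SDS) with protease inhibitors, then sonicated and protein quantified. Membranes were blocked 45 min in PBS-Tween-5% milk. Primary antibodies ran 3 h and secondary 1 h, both at room temperature. Controls: untreated and staurosporine.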

normal WBCs = assay: MTT viability assay on non-transformed WBCs; type: cell-based, human; settings: 187.2 μM vs 1.7 μM
[2] = Differential Nuclear Staining; type: cell-based; settings: human
Outline: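 CC50 determined by DNS assay in CCRF-CEM (RPMI) and in non-cancerous HS-27 fibroblasts (DMEM). Both media had 10% FBS and penicillin/streptomycin, at 37 °C and 5% CO2. Cells were seeded at 10,000/well (HS-27 at 3,000/well) and treated at 0.5–100 µM for 48 h, in quadruplicate. Hoechst and PI were added 2 h before imaging. Controls: DMSO, H2O2 and untreated. Ratio = HS-27 CC50 / CEM CC50.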

GLUT1 = settings: read-out: GLUT1 IC50; commercially available GLUT1 inhibitor; cited from earlier work

SMILES	decrease of relative transport activity of GLUT1, primary screen (human GLUT1)	decrease of relative transport activity of GLUT4, primary screen (human GLUT4)	inhibition of GLUT5 transport activity, primary screen (human GLUT5)	xenograft volume of untreated group relative to treated group (CEM xenograft tumor)	also measured
Cc1cccc2sc(NC(=O)CN3C(=O)S/C(=C/c4ccco4)C3=O)nc12 [Compound F8, 2-(5-(Furan-2-ylmethylene)-2,4-dioxothiazolidin-3-yl)-N-(4-methylbenzo[d]thiazol-2-yl)acetamide]	at least 50%	at least 50%	–	–	–
O=C(CN1C(=O)S/C(=C/c2ccco2)C1=O)Nc1ccc([N+](=O)[O-])cc1 [Compound F14, 2-(5-(Furan-2-ylmethylene)-2,4-dioxothiazolidin-3-yl)-N-(4-nitrophenyl) acetamide]	did not inhibit	did not inhibit	did not inhibit	–	–
O=C(CN1C(=O)S/C(=C/c2ccco2)C1=O)Nc1nc2ccccc2s1 [Compound F18, N-(benzo[d]thiazol-2-yl)-2-(5-(furan-2-ylmethylene)-2,4-dioxothiazolidin-3-yl)acetamide]	at least 50%	at least 50%	neither F18 nor F19 affected the transport activity of GLUT5	~2 times	cell cycle effect (CEM cells): arrest of the cell cycle in the sub G0/G1phase; weight loss or signs of toxicity (CEM xenograft tumor; mouse, in vivo, ip, 50 mg/kg): no considerable weight loss or any other noticeable signs of toxicity; caspase 3 [1]: activation; level of CDK2 [1]: decrease; level of endoplasmic stress marker GRP78 [1]: increase; level of phosphorylated mTOR [1]: decrease; GLUT1 relative activity retained (human GLUT1): almost completely; ratio of IC50 WBCs to CEM cell line (normal WBCs): 100 times
O=C(CN1C(=O)S/C(=C/c2ccco2)C1=O)Nc1ccc(Cl)c(Cl)c1 [Compound F19, N-(3,4-dichlorophenyl)-2-(5-(furan-2-ylmethylene)-2,4-dioxothiazolidin-3-yl) acetamide]	at least 50%	at least 50%	neither F18 nor F19 affected the transport activity of GLUT5	–	selectivity ratio at 48 h [2]: > 12.8
CC(=O)CC(=O)Nc1ccc(Cl)c(C(F)(F)F)c1 [Fasentin]	–	–	–	–	IC50 (GLUT1): 10 µM
COc1cccc2c1C(=O)c1c(O)c3c(c(O)c1C2=O)C[C@@](O)(C(=O)CO)C[C@@H]3O[C@H]1C[C@H](N)[C@H](O)[C@H](C)O1 [doxorubicin, reference compound]	–	–	–	approximately 1.5 times	–
